Source: PMC3401285 (Bioorganic & medicinal chemistry letters, 2012)

Legend:
Assay type in all cases: cell-based
human M4 receptor = molecular target: T1, human M4 receptor (Homo sapiens, UniProt P08173); assay: Calcium mobilization assay, potency determination; conditions: for %AChmax ± SEM: efficacy as % of maximal ACh response, hM4; for hM4 PAM activity (in words): hM4, text statement
T1 sequence (P08173 1-479): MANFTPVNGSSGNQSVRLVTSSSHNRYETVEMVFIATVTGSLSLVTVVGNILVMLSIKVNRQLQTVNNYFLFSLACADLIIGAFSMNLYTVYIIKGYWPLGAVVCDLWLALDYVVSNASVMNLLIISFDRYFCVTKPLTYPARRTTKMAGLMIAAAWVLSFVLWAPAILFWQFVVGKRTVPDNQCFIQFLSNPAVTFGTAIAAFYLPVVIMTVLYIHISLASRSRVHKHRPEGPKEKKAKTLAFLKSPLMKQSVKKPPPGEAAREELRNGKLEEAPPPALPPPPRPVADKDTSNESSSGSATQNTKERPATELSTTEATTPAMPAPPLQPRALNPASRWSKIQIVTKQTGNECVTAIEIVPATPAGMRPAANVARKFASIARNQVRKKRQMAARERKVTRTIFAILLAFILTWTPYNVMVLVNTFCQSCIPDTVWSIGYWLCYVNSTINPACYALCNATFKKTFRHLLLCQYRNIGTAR

M3 = M3 (Homo sapiens, UniProt P20309); assay: Muscarinic selectivity panel, calcium mobilization; conditions: concentration up to 30 µM
In short: (§1)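 CHO cells stably expressing the human receptor (M1 transfected into CHO K1; M3 and M5 lines donated), grown in Ham's F-12, 10% heat-inactivated FBS, 20 mM HEPES, 500 µg/mL G418. Cells plated at 15,000/well overnight (37 °C, 5% CO2), then loaded 45 min at 37 °C with Fluo-4 AM in HBSS, 20 mM HEPES, 2.5 mM probenecid. Compound preincubated 144 s (0.3% DMSO final) before ACh; calcium read kinetically at 37 °C.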

M1 = molecular target: T2, M1 (Homo sapiens, UniProt P11229); assay: Muscarinic selectivity panel, calcium mobilization; conditions: concentration up to 30 µM
T2 sequence (P11229 1-460): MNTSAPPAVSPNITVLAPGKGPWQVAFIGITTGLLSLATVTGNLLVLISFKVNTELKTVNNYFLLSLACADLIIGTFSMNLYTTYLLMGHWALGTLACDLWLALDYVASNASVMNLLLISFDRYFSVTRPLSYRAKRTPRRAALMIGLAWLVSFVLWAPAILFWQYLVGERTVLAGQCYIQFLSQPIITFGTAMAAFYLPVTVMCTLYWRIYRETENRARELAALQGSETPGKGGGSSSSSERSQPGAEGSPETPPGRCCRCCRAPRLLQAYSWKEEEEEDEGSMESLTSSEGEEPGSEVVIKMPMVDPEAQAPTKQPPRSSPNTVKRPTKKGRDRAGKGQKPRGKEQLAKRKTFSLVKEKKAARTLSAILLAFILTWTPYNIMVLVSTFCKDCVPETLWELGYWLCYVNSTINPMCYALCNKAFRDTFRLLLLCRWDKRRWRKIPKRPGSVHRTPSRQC
In short: as §1

M5 = molecular target: T3, M5 (Homo sapiens, UniProt P08912); assay: Muscarinic selectivity panel, calcium mobilization; conditions: concentration up to 30 µM
T3 sequence (P08912 1-532): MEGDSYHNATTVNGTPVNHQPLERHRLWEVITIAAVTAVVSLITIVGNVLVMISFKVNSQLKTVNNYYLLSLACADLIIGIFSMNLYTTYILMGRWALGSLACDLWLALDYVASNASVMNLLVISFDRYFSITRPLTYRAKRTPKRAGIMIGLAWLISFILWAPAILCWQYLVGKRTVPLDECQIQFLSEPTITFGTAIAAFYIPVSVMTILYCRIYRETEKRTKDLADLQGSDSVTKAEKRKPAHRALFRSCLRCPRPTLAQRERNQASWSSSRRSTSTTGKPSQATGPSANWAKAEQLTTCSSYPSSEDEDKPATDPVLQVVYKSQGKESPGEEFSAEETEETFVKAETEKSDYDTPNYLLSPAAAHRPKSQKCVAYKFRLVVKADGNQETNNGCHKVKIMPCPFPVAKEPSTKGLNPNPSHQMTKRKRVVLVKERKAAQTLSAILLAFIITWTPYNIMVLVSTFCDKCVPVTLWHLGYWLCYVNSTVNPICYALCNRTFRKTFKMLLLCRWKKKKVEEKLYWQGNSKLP
In short: as §1

M2 = molecular target: T4, M2 (Homo sapiens, UniProt P08172); assay: Muscarinic selectivity panel, calcium mobilization; conditions: concentration up to 30 µM
T4 sequence (P08172 1-466): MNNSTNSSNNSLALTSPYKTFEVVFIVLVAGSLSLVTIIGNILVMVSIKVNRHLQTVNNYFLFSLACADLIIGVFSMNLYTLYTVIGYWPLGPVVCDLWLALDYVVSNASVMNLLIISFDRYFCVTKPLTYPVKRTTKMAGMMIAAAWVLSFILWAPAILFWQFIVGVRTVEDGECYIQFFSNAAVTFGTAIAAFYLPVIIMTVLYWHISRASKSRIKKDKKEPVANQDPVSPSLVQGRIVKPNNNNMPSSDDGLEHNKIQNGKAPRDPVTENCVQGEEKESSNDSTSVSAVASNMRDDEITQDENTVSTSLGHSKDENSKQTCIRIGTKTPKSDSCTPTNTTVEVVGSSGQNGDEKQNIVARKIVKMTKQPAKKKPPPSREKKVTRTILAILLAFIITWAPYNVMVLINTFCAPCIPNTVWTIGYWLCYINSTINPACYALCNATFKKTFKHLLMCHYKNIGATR
In short: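 CHO cells stably expressing human M2 and cotransfected with chimeric Gqi5, grown in Ham's F-12, 10% heat-inactivated FBS, 20 mM HEPES, 500 µg/mL G418 plus 500 µg/mL hygromycin B. Plated at 15,000 cells/well overnight (37 °C, 5% CO2), then Fluo-4 AM loaded 45 min at 37 °C in HBSS, 20 mM HEPES, 2.5 mM probenecid. Compound preincubated 144 s (0.3% DMSO final) before ACh; fluorescence read at 37 °C.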

Chain of M3 (P20309 whole entry): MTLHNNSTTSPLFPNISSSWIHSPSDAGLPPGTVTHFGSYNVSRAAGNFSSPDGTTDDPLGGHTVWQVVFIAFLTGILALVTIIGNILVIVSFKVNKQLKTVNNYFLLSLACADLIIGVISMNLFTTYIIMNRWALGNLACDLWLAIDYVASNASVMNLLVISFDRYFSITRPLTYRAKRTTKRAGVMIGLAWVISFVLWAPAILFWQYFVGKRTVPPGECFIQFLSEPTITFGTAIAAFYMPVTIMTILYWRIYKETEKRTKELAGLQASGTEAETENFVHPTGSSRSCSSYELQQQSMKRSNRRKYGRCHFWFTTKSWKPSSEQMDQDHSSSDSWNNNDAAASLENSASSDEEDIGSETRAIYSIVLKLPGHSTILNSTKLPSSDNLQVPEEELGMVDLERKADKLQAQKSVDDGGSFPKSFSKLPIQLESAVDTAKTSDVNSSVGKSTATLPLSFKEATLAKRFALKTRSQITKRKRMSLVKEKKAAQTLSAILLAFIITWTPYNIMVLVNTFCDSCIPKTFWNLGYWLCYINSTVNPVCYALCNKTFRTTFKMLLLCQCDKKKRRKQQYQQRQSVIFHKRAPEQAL

SMILES | %AChmax ± SEM (human M4 receptor) | hM4 PAM activity (in words) (human M4 receptor) | other results
COc1ccc(C)c2sc(NC(=O)C(C)C)nc12 [Compound 7] | Weak |  | 
COc1ccc(C)c2sc(NC(=O)C3CCCCO3)nc12 (centres unmarked) [Compound 16] |  | deleterious to activity | 
COc1ccc(C)c2sc(NC(=O)C3CCCOC3)nc12 (centres unmarked) [Compound 17] |  | deleterious to activity | 
COc1ccc(C)c2sc(NC(=O)c3ccncc3)nc12 [Compound 21, N-(4-methoxy-7-methylbenzo[d]thiazol-2-yl)isonicotinamide] |  |  | activity at M3 (M3): inactive; activity at M1 (M1): inactive; activity at M5 (M5): inactive; activity at M2 (M2): inactive
COc1ccc(C)c2sc(C(=O)Nc3ccncc3)nc12 [Compound 44] | Weak |  | 
COc1ccc(C)c2sc(C(=O)NC3CCCC3)nc12 [Compound 48] | Weak |  | 
COc1ccc(C)c2sc(C(=O)NC3COC3)nc12 [Compound 49] | Weak |  | 
O=C(Nc1nc2ccccc2s1)C1CCCCO1 (centres unmarked) [Compound 50] |  | not tolerated | 
